Test results taken from paper PMC3529830 (Chemistry & biology, 2012).

Experiments:
[1] = test system: A549 cells; conditions: 1 μM; ref Czesny et al., 2009; cited from earlier work
[2] = test system: NIH3T3 cells; conditions: 1 μM; ref Czesny et al., 2009; cited from earlier work
[3] = test system: P. falciparum; conditions: 1 μM; ref Czesny et al., 2009; cited from earlier work
[4] = test system: P. falciparum; assay: P. falciparum replication assay; assay type: cell-based; conditions: Plasmodium falciparum, read-out: EC50, parasite replication
[5] = test system: non-confluent human foreskin fibroblast (HFF) cells; assay: HFF cell toxicity assay; assay type: cell-based; conditions: read-out: EC50, host cell killing
[6] = biological target: putative β5 subunit of P. falciparum proteasome (Plasmodium falciparum, UniProt Q8IJT1); assay: Proteasome activity in intact inhibitor-treated trophozoites by MV151 labeling; assay type: cell-based
In short: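 P. falciparum culture at ~15% parasitemia; intact trophozoites exposed 1 hr to a range of inhibitor concentrations, then pelleted and washed 3× in fresh medium. Hypotonic lysis (50 mM Tris pH 7.4, 5 mM MgCl2, 1 mM DTT) on ice 1 hr. ≥2 μg lysate labeled with 2 μM MV151, 37°C 1 hr. Run on 12% SDS-PAGE, TAMRA fluorescence scan. Band intensity expressed as % of DMSO; curve fit to IC50; 3 independent experiments.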

[7] = test system: P. falciparum proteasome; assay: Recovery of P. falciparum proteasome activity after inhibitor washout; assay type: cell-based, Plasmodium falciparum
[8] = test system: P. berghei; assay: P. berghei mouse model of malaria, parasitemia; assay type: in vivo, Plasmodium berghei in Balb/c mice; conditions: tolerated dose, I.V. daily for 3 consecutive days
[9] = test system: P. falciparum gametocytes; assay: P. falciparum gametocyte viability assay; assay type: cell-based, Plasmodium falciparum; conditions: 24 hr treatment
[10] = 5 consecutive days of treatment; ref Demo et al., 2007; cited from earlier work
[11] = Host toxicity in P. berghei infected mice during treatment; conditions: daily I.V. doses, scruffy coat, significant weight loss
[12] = rat P. berghei model; ref Gantt et al., 1998; cited from earlier work

CC[C@H](C)[C@H](NC(=O)[C@H]([C@@H](C)CC)N(C)C(C)=O)C(=O)N[C@H](C(=O)N[C@@H](CC(C)C)C(=O)[C@@]1(C)CO1)[C@@H](C)O [epoxomicin]
decrease in viability [1]: 20% | decrease in viability [2]: 20% | effect on P. falciparum replication [3]: completely blocking

CC(C)C[C@H](NC(=O)[C@H](CCc1ccccc1)NC(=O)CN1CCOCC1)C(=O)N[C@@H](Cc1ccccc1)C(=O)N[C@@H](CC(C)C)C(=O)[C@@]1(C)CO1 [carfilzomib, Carfilzomib]
EC50 [4]: 28.8 nM | EC50 [5]: 492 nM | IC50 [6]: 25 nM | inhibitor exposure necessary to prevent recovery of proteasome activity ([7]; 100 nM dose, activity determined 10 hr after washout): at least 6 hr | recovery of proteasome activity after washout ([7]; 1 μM, 1 hr treatment, 47 hrs after compound washout): substantial recovery of proteasome activity | time to recovery of proteasome activity after inhibitor removal ([7]; 1 hr treatment of trophozoites, washout, depending on the dose): ≤ 24 h | effect on parasite burden [8]: only a very minor effect on parasite burden at day 3 | activity against gametocytes [9]: effective towards gametocytes | maximum tolerable dose [10]: 2 mg/kg | dose at which mice started to develop signs of compound toxicity [11]: 1 mg/kg

CC(=O)N[C@@H](CSC(=O)[C@]1([C@@H](O)C(C)C)NC(=O)[C@H](C)[C@@H]1O)C(=O)O [lactacystin, Lactacystin]
host toxicity [12]: significant host toxicity
